PMC11604526 (Cell Reports Medicine, 2024)
Entries after “also recorded” stand apart in the source; their conditions may differ.

Tests used:
mice [1] = test: Conditioned place preference; format: in vivo, mouse; conditions: n = 10
In short: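 During pretest and test, mice had free access to both chambers for 15 min. Vehicle-group mice received vehicle injections morning and afternoon; all other steps matched the compound group. Apparatus was cleaned with 75% alcohol after each pretest, training and test session.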

GAT-1-Synt1A interaction = GAT-1-Synt1A interaction (Rattus norvegicus, UniProt P23978); test: Co-IP of Synt1A-GAT-1 complexes after tMCAO; format: in vivo; conditions: intranasally given days 5-11 after stroke
In short: (§1)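 Dissected tissue was lysed on ice for 30 min in ice-cold RIPA buffer (50 mM Tris-HCl pH 7.4, 150 mM NaCl, 1 mM EDTA, 1% NP-40, 0.1% SDS, 0.5% deoxycholate, protease inhibitors). Lysates were spun at 12,000 ×g for 15 min at 4°C, and supernatant was precleared 1 h at 4°C with protein G magnetic beads before co-IP. Blots were probed with anti-GAT-1 (1:4000) and anti-syntaxin1A (1:4000).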

mice [2] = test: Open field test; format: in vivo, mouse; conditions: 5 min; n = 14
rats subjected to tMCAO [3] = test: Morris water maze after tMCAO; format: in vivo; conditions: rat tMCAO, intranasal days 5-11
In short: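 Rats were habituated to the maze (180 cm diameter, opacified water, drained daily) 1 day beforehand. In learning trials, rats swam up to 60 s to reach a hidden platform 1.2 cm below the surface. A probe trial without the platform ran 24 h after the last learning trial. Swimming was recorded by overhead video tracking.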

[4] = system: mice with photothrombotic stroke; test: Motor function; format: in vivo, mouse
In short: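 Photothrombotic stroke was induced with rose bengal, holding body temperature at 37 ± 0.5°C. For grid walking, each mouse walked freely for 5 min on a wire grid 50 cm high. For the cylinder task, mice explored a clear cylinder (15 cm tall, 10 cm diameter) for 5 min, and only rears with both forelimbs clearly visible were timed. Tests ran 7 days before stroke and at set days after stroke.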

[5] = system: pyramidal neurons in the peri-infarct cortex; test: Fiber photometry of GCaMP6s Ca2+ signal; format: in vivo, mouse; conditions: intranasal administration; Figures S6F, S6G
In short: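 AAV-CaMKII-GCaMP6s was injected into the peri-infarct cortex (AP 0, ML −2.0, DV −1.3 mm from bregma). An optical fibre (230 μm OD, 0.37 NA) was implanted at the same site. GCaMP6s fluorescence was excited with a 488 nm LED at 20 μW at the fibre tip and recorded by fibre photometry.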

GAT-1 [6] = target: GAT-1 (Mus musculus, UniProt P31648); test: 3H-GABA uptake assay in cultured neurons; format: cell-based; conditions: 1 h drug preincubation; 10 nM 3H-GABA + 30 μM GABA, 37°C 1 h; n = 5
In short: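 Primary cortical neurons from E16 mice were grown on poly-L-ornithine in Neurobasal with 2% B27. Cells were rinsed twice in 37°C HBSS, equilibrated 10 min, then preincubated 1 h in drug-containing HBSS. Uptake was started with 3H-GABA (10 nM final) plus unlabeled GABA (30 μM final), 37°C for 1 h. It was stopped by three ice-cold HBSS washes, solubilised in 0.1 M NaOH, and read by scintillation counting plus BCA protein assay. Analysis used a two-tailed t test.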

[7] = system: extracellular GABA ([GABA]o); test: Extracellular GABA after tMCAO; format: in vivo, rat; conditions: intranasal delivery; Figure 6F; n = 5
GAT-1 [8] = test: 3H-GABA uptake in HEK293 cells overexpressing GAT-1; format: cell-based; conditions: n = 5
In short: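 HEK293 cells were kept in MEM with 10% FBS and transduced with lentiviral GAT-1-EGFP. These GAT-1-overexpressing cells were incubated with peptide (100 nM), or with the mutant control peptide at the same concentration, before 3H-GABA uptake was measured.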

[9] = system: layer 5 peri-infarct pyramidal neurons; test: Whole-cell recordings in acute brain slices from treated mice; format: in vivo, mouse; conditions: intranasal administration
[10] = system: extracellular GABA ([GABA]o); test: Extracellular GABA in peri-infarct cortex; format: in vivo, mouse; conditions: intranasal administration; Figure S6A; n = 5
In short: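 A CMA7 microdialysis probe was placed in peri-infarct cortex (AP 0, ML −0.65, DV −1.5 mm from bregma). It was perfused at 1 μL/min with bicarbonate-buffered saline containing 10 mM glucose. Dialysate was collected in 20-min fractions over 2 h, and the second fraction was analysed. GABA was measured by ELISA (activator, 37°C for 15 min in the dark, stop solution, A450).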

infarct volume = test: Infarct volume; format: in vivo; conditions: Nissl staining 12 days after stroke; n = 8
In short: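 Coronal 40 μm vibratome sections were stained in Nissl solution at 40°C for 10 min. Infarct size was measured on microscope images.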

rats subjected to tMCAO [11] = test: Sensorimotor function after tMCAO; format: in vivo; conditions: rat tMCAO, intranasal days 5-11 after stroke
In short: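 For grid walking, rats walked 5 min on a wire grid 60 cm high. For the cylinder task, rats explored a cylinder (30 cm tall, 20 cm diameter) for 5 min. For sticky tape, rats were handled 30 min/day for 3 days first. Ratio of interest = seconds attending to stimulus/30, averaging the best two trials. Sticky-tape ratio = left forepaw ratio/right forepaw ratio.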

GAT-1-Synt1A complex = GAT-1-Synt1A complex (Mus musculus, UniProt P31648); format: in vivo; conditions: intranasally given days 5-11 after photothrombotic stroke; n = 5
In short: as §1

[12] = Concentration of ZLQ-3-1 in brain tissue; format: in vivo, rat; conditions: intranasal delivery; brain homogenate, LC-MS/MS
In short: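 Brain tissue was quantified by LC-MS/MS with verapamil run alongside. The test compound eluted at 1.45 min and verapamil at 1.65 min.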

[13] = 5 mg/kg intranasally days 5-11 after stroke, test day 12

Question: Which conditioned place preference (mice [1]) does the source give for “Glucose-D-Arg-Dmt-Cha-D-Lys-D-Arg-NH2 [ZLQ-3-1]” here?
Answer: did not affect

Question: And the “stroke-induced GAT-1-Synt1A interaction in the hippocampus” value (GAT-1-Synt1A interaction)?
Answer: reversed stroke-induced GAT-1-Synt1A interaction

Question: What about the “stroke-induced GAT-1-Synt1A interaction in the peri-infarct cortex” value (GAT-1-Synt1A interaction) of the same substance?
Answer: reversed stroke-induced GAT-1-Synt1A interaction

Question: And the “locomotor activity (open field test: total distance, velocity)” value (mice [2])?
Answer: did not affect locomotor activity

Question: What about the swimming speed (rats subjected to tMCAO [3]) of the same substance?
Answer: did not affect swimming speed

Question: What about the “target entries in the probe test” value (rats subjected to tMCAO [3]) of the same substance?
Answer: increased target entries

Question: And the “time spent in target quadrant in the probe test” value (rats subjected to tMCAO [3])?
Answer: increased

Question: And the “latency (time to reach the platform)” value (rats subjected to tMCAO [3]; training trials)?
Answer: significantly decreased latency

Question: And the “impairment of motor functions, intranasal 5 mg/kg” value [4, 13]?
Answer: attenuated the impairment of motor functions

Question: What about the “motor functional recovery of ZLQ-3-1-treated versus ZLQ-3-treated mice” value [4, 13] of the same substance?
Answer: better motor functional recovery than ZLQ-3-treated mice

Question: And the “impairment of motor functions, intraperitoneal dosing” value ([4]; 2.5, 5, 10, or 20 mg/kg i.p. days 5-11 after stroke, test day 12)?
Answer: attenuated the impairment of motor functions dose dependently

Question: And the “long-term motor functional recovery, WT mice” value ([4]; intranasal treatment days 5-11 after stroke, Figure S5K)?
Answer: long-lasting motor functional recovery effects

Question: And the “stroke-induced decline in cortical excitability, WT mice” value [5]?
Answer: prevented stroke-induced decline in cortical excitability

Question: And the “3H-GABA uptake in cultured neurons” value (GAT-1 [6])?
Answer: significantly increased ^3H-GABA uptake

Question: And the “stroke-induced increase in [GABA]o in the peri-infarct cortex” value [7]?
Answer: reversed

Question: And the “reuptake of GABA by GAT-1, HEK293 cells overexpressing GAT-1” value (GAT-1 [8])?
Answer: did not directly affect the reuptake of GABA by GAT-1

Question: What about the “stroke-induced increase in tonic inhibition” value ([9]; Figures S6B, S6C) of the same substance?
Answer: reversed stroke-induced increases

Question: What about the “inhibitory synaptic transmission (sIPSC)” value ([9]; Figures S6D, S6E) of the same substance?
Answer: increased inhibitory synaptic transmission

Question: What about the “stroke-induced increase in extracellular GABA” value [10] of the same substance?
Answer: reversed stroke-induced increases in extracellular GABA

Question: And the infarct volume (infarct volume)?
Answer: did not change infarct volume

Question: What about the “foot faults in the grid-walking task” value (rats subjected to tMCAO [11]) of the same substance?
Answer: decreased foot faults

Question: And the “forelimb sticky-tape ratio in modified sticky-tape test” value (rats subjected to tMCAO [11])?
Answer: increased forelimb sticky-tape ratio

Question: What about the “forelimb symmetry index in the cylinder task” value (rats subjected to tMCAO [11]) of the same substance?
Answer: decreased

Question: And the “somatosensory and motor functions” value (rats subjected to tMCAO [11]; tests days 4, 12, 19, 26)?
Answer: significantly improved somatosensory and motor functions

Question: And the “stroke-induced GAT-1-Synt1A interaction, intranasal dosing” value (GAT-1-Synt1A complex)?
Answer: reversed stroke-induced GAT-1-Synt1A interaction

Question: And the “brain exposure of ZLQ-3-1 (time course of concentrations in brain tissue)” value [12]?
Answer: rapid and long-lasting brain exposure; also recorded: high brain exposure
